Screens: PubChem BioAssay, Broad Institute
In the library only some 0.7% were active in any assay of this set; here they are far more common.
FN deposition inh: fibronectin deposition inhibition. 350,000 tested, 0.086% active. AID 743247. inhibition, % at 12.6 µM. AH1F fibroblasts, Alexa488-fibronectin deposition fluorescence, overnight;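 active means mean inhibition across replicates of 30% or more, regardless of how many single replicates reach that level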
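Material: AH1F fibroblasts assembling fluorescent fibronectin matrix; amount: 10000 AH1F cells/well; medium: DMEM, 2% serum; reagent: Alexa488-fibronectin, 24 nM final in well; dosing: single compound dose, delivered by pin transfer; incubation: 1 h adhesion, overnight exposure; detection: fluorescence after three HBSS washes, excitation 485 nm, emission 525 nm; measure: fibronectin deposition inhibition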
RAD54 branch: inhibitors of human RAD54 branch migration; RAD54 Holliday junction branch migration, FAM/BHQ fluorescence; inhibition, % at 10.4 µM; 360,000 tested, 0.14% active; AID 602329;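 active means mean normalized replicate activity at least 40 and at least half of replicates scoring 40 or more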;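 further: inhibitors cause a drop in the FAM fluorescence signal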
CaV13 FRET inh: Disruptors of the CACNA1D IQ motif to Ca2+-dependent inactivation inhibitor domain association, primary screening, Förster resonance energy transfer in intact living …; HEK cells, CFP/YFP FRET ICDI-IQ, plate reader, 10 min; percent FRET-ratio fall versus neutral wells; AID 743397; 340,000 tested, 0.098% active; inhibition, % at 12.3 µM;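 active means mean replicate inhibition of at least 30% and at least 1% of replicates passing that level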
N-glyco inh: N-linked glycosylation inhibition; D54 ERlucT glycosylation luciferase reporter, 24 h; percent of 100 nM tunicamycin response; reporter increase, % at 12.5 µM; 360,000 tested, 0.23% active; AID 588692;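 active means mean luciferase reporter signal, scaled so untreated is 0 and the glycosylation-blocking control 100, at or above a set limit in every replicate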;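 further: luciferase carries N-glycosylation sites so blocking glycosylation raises the light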
RAD52 anneal inh: inhibitors of human RAD52 DNA annealing | recombinant RAD52 DNA annealing, FRET fluorescence | inhibition, % at 18.7 µM | 360,000 tested, 0.46% active;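 active means every replicate showing at least 50% inhibition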
Target sequence (P43351 whole entry, looked up): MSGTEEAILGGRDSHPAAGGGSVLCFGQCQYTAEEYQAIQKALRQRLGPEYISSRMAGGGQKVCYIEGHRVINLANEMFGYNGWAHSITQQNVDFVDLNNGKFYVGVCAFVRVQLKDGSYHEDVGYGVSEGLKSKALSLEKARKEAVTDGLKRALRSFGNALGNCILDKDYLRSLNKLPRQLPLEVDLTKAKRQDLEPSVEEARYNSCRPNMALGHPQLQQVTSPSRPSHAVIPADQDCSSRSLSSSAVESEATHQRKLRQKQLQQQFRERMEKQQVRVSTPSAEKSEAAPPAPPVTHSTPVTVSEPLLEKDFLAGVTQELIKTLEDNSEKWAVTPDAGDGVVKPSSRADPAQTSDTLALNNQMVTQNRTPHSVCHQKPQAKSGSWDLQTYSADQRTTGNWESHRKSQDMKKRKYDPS
Large screens that a line does not name were inactive; ! = not confirmed by another sample.

CCC(=O)c1cc2c(C)cc(=O)oc2c(C)c1O	none (no result: FN deposition inh, CaV13 FRET inh, RAD52 anneal inh)
O=C(c1cccc(-c2cncc3nccn23)c1)N1CCOCC1	none
Cc1ccc(S(=O)(=O)Cc2ccc(C(=O)N3CCN(Cc4ccccc4)CC3)o2)cc1	none
CO[C@@H]1CC[C@@H]2CCN(C)C(=O)[C@@H](C)CN(C)C(=O)c3cccc(C#N)c3OC[C@@H]1O2	none (no result: CaV13 FRET inh, N-glyco inh)
Cc1ccccc1-c1ccc(C2[C@@H]3CN(C(=O)Nc4cccc(F)c4)C[C@H]2N3)cc1 (stereo partly drawn)	RAD52 anneal inh 72! (no result: RAD54 branch, CaV13 FRET inh, N-glyco inh)
COc1cccc(C(=O)Nc2ccc3c(c2)C(=O)N(C)C[C@H](OC)[C@@H](C)CN(C)[C@@H](C)CO3)c1	none (no result: CaV13 FRET inh, N-glyco inh)
COc1ccc(C2c3ccc(O)cc3Oc3ncn4nc(-c5ccccn5)nc4c32)cc1 (stereo not drawn)	CaV13 FRET inh 54
COc1ccc2c3c(n(C)c2c1)[C@H](CO)N(C(=O)c1cnccn1)CC31CCN(C(=O)c2ccncc2)CC1	none (no result: FN deposition inh, RAD54 branch, CaV13 FRET inh, N-glyco inh)
O=C(NCC[C@@H]1CC[C@@H](NC(=O)c2cccnc2)[C@@H](CO)O1)Nc1ccc(Cl)cc1	none (no result: FN deposition inh, CaV13 FRET inh, N-glyco inh)
Cc1c2ccncc2cc2c1[nH]c1ccccc12	none
CC(C)NC(=S)N/N=C/c1ccccc1[N+](=O)[O-]	none (no result: RAD54 branch)
O=C(Nc1cccc(F)c1)N1C[C@@H]2N[C@H](C1)C2c1ccc(-c2ccccc2F)cc1 (stereo partly drawn)	RAD52 anneal inh 64! (no result: RAD54 branch, CaV13 FRET inh, N-glyco inh)
COc1cc2c(cc1OC)C(=O)N1[C@H]3c4ccccc4OC[C@@H]3[C@H](c3ccccc3)[C@]1(C)C(=O)N2	N-glyco inh 41
N#CC(C#N)=C1C=CC=CN1/C(=C\c1ccco1)C(=O)c1ccc(Cl)cc1	FN deposition inh 36 (no result: RAD54 branch)
C[C@H]1CN([C@@H](C)CO)C(=O)c2cccc(NS(=O)(=O)c3ccccc3)c2O[C@H]1CN(C)Cc1ccc(Oc2ccccc2)cc1	none (no result: FN deposition inh, CaV13 FRET inh, N-glyco inh)
CCCC1(C(=O)O)NC(c2ccccc2O)C2C(=O)N(Cc3ccccc3)C(=O)C21 (stereo not drawn)	none
O=C1CCC2c3ccc4ccccc4c3CCN12 (stereo not drawn)	FN deposition inh 30 (no result: RAD52 anneal inh)
Cc1noc(C)c1NC(=O)N(C)C[C@@H]1Oc2cc(C#CCN(C)C)ccc2S(=O)(=O)N([C@H](C)CO)C[C@@H]1C	none (no result: CaV13 FRET inh, N-glyco inh)
Cc1c2c(cc3c1[nH]c1ccccc13)C=NCC2	RAD54 branch 58
CC=Cc1ccc2n(c1=O)C[C@H]1[C@H](CO)[C@@H](C(=O)NCCC)N(CC3CCCC3)[C@@H]21 (mixture of isomers)	RAD52 anneal inh 99 (no result: FN deposition inh, CaV13 FRET inh, N-glyco inh)
C[C@H](NC(=O)c1nc[nH]c1C(=O)N[C@@H](Cc1ccccc1)C(=O)OC(C)(C)C)C(=O)OCc1ccccc1	CaV13 FRET inh 35
CCN(CC)Cc1c(O)c(Cl)cc2c(C)cc(=O)oc12	CaV13 FRET inh 35 (no result: RAD54 branch)
O=C(NC[C@@H]1CC[C@@H]2[C@@H](CN2C(=O)NC2CCCC2)O1)c1ccc2c(c1)OCO2	RAD52 anneal inh 112 (no result: FN deposition inh, RAD54 branch, CaV13 FRET inh, N-glyco inh)
O=C1NN(c2ccccc2)C(=O)/C1=C/c1ccc(Sc2ccc(Cl)cc2)o1	N-glyco inh 35 (no result: RAD54 branch)
CCC(=O)N[C@H]1CC[C@@H](CCNC(=O)Nc2ccc(C(F)(F)F)cc2)O[C@@H]1CO	none (no result: CaV13 FRET inh, N-glyco inh)
O=C1C(SCCO)=C(SCCO)C(=O)c2ccccc21	FN deposition inh 43
C[C@@H]1CN([C@H](C)CO)C(=O)Cc2cc(NC(=O)C3CC3)ccc2O[C@@H]1CN(C)Cc1ccc(-c2ccccc2)cc1	none (no result: FN deposition inh, CaV13 FRET inh, N-glyco inh)
C[C@@H]1CN([C@H](C)CO)C(=O)c2cc(NS(=O)(=O)c3cn(C)cn3)ccc2O[C@@H]1CN(C)C(=O)NC1CCCCC1	none (no result: CaV13 FRET inh, N-glyco inh)
CC#CC#Cc1cccc(=O)o1	N-glyco inh 36
CC(Nc1nc(-c2ccccc2O)nc2ccccc12)c1ccccc1 (stereo not drawn)	N-glyco inh 29
CN1CCN(C(=O)c2cccc(-c3cnc4cnc(-c5ccccc5Oc5ccccc5)cn34)c2)CC1	FN deposition inh 40
CC1CN(C(=O)c2cc3c(=O)n4ccccc4nc3n2C)CC(C)O1 (stereo not drawn)	FN deposition inh 36
CN1CCN(c2nc3ccccn3c(=O)c2/C=C(\C#N)S(=O)(=O)c2ccccc2)CC1	CaV13 FRET inh 99 (no result: RAD54 branch)
CC=Cc1ccc2n(c1=O)C[C@@H]1[C@@H](CO)[C@H](C(=O)NCCC)N(CC3CCCC3)[C@H]21 (mixture of isomers)	none (no result: FN deposition inh, CaV13 FRET inh, N-glyco inh)
COc1ccc(Cl)cc1NC(=O)CN(C)CC(=O)Nc1cc(OC)c(OC)c(OC)c1	N-glyco inh 33
